Measurements: paper PMC3001272 (Biochemistry, 2010)
Where a SMILES comes first, the peptide text is derived from it.

Legend:
[1] = biological target: T1, PDZ2 (second PDZ domain, 1361-1456) from human PTP1E/PTPL1 (Homo sapiens, UniProt Q12923); assay: NMR titration binding affinity of peptide to PDZ2
T1 sequence (Q12923 1361-1456): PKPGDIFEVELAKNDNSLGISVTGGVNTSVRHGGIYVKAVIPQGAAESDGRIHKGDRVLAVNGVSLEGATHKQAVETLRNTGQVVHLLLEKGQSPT
Outline: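 NMR titration of test peptide into PDZ2 expressed in E. coli BL21(DE3), 1 mM, in 150 mM NaCl, 50 mM sodium phosphate pH 6.8, 10% D2O, at 25 °C on 500/600 MHz spectrometers. Protein concentration by UV absorbance at 280 nm; Kd derived from titration.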

[2] = biological target: T1, PDZ2 (second PDZ domain, 1361-1456) from human PTP1E/PTPL1; assay: Fluorescence binding affinity of peptide to PDZ2
APC C-terminal peptide = biological target: T2, APC C-terminal peptide (Homo sapiens); assay: NMR titration
T2 chain: GSYLVTSV

Q: How did the Kd [1] turn out when CC(C)C[C@H](NC(=O)[C@H](Cc1ccc(O)cc1)NC(=O)[C@H](CO)NC(=O)CN)C(=O)N[C@H](C(=O)N[C@H](C(=O)N[C@@H](CO)C(=O)N[C@H](C(=O)O)C(C)C)[C@@H](C)O)C(C)C [APC] (H-GSYLVTSV-OH) was run?
A: Its Kd is 10 µM.

Q: CC(=O)N[C@@H](CCC(=O)O)C(=O)N[C@@H](CC(N)=O)C(=O)N[C@@H](CCC(=O)O)C(=O)N[C@@H](CCC(N)=O)C(=O)N[C@H](C(=O)N[C@@H](CO)C(=O)N[C@@H](C)C(=O)N[C@H](C(=O)O)C(C)C)C(C)C [RA-GEF2] (Ac-ENEQVSAV-OH) was tested. Which Kd [2] did it give?
A: Its Kd is 10 µM.

B1: PTP1E (PTPL1) PDZ2 1361-1456 (protein)
chain: PKPGDIFEVELAKNDNSLGISVTGGVNTSVRHGGIYVKAVIPQGAAESDGRIHKGDRVLAVNGVSLEGATHKQAVETLRNTGQVVHLLLEKGQSPT
Q: With B1 as the molecule, how does the Kd (APC C-terminal peptide) read?
A: The Kd was 10 µM.
